Residues, ends and D or L forms follow the SMILES beside them. *: point of attachment. X1 = [N-]=[N+]=NCCOCCOCCOCCOCC(=O)*
How the values were obtained:
[1] = molecular target: T1, E-selectin (Homo sapiens, UniProt P16581); assay: SPR direct binding to E-selectin-functionalized sensor chip
T1 sequence (P16581 22-610): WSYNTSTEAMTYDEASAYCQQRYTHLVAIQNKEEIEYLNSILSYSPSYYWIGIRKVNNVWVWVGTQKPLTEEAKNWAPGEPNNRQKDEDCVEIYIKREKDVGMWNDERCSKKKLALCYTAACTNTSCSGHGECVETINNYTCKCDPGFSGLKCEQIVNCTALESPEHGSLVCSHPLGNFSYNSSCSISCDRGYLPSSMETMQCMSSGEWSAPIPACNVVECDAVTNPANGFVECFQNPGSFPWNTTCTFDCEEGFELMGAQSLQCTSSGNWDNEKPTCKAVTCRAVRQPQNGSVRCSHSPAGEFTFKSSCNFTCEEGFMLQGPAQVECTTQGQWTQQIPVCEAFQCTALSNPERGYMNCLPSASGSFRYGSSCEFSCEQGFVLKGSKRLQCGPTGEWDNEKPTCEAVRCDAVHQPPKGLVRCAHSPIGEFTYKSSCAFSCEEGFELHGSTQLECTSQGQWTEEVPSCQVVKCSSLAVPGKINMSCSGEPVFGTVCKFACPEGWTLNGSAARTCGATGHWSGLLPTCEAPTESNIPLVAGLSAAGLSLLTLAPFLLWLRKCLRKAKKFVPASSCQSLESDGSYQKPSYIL

[2] = Water solubility of peptides; assay type: physicochemical; details: after HPLC purification; qualitative
[3] = system: E-selectin on HUVEC cells; assay type: cell-based, human; details: 10 μM in HKR pH 7.4, 30 min; 10 ng/mL TNFα for 12 h; heparin/HKR washes
Procedure, shortened: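 Human umbilical vein endothelial cells (HUVEC) were cultured as two parallel sets, with or without TNFα, to induce E‑selectin overexpression. Both sets were incubated for 30 min with 10 μM rhodamine‑labelled peptide/[60]fullerene conjugate (binding peptide or non‑binding control sequence). Cells were then washed thoroughly with heparin and HKR buffer and imaged by live‑cell confocal microscopy.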

Compound	Kd [1]	water solubility [2]	further results
CC[C@H](C)[C@H](N)C(=O)N[C@@H](CCC(=O)O)C(=O)N[C@@H](CC(C)C)C(=O)N[C@@H](CC(C)C)C(=O)N[C@@H](CCC(N)=O)C(=O)N[C@@H](C)C(=O)N[C@@H](CCCNC(=N)N)C(=O)N[C@@H](CCCCNC(=O)COCCOCCOCCOCCN=[N+]=[N-])C(N)=O [P1, IELLQARK‐(PEG)4‐N3] (H-IELLQARK(X1)-NH2)	51.6 µM	excellent purity and water solubility	
CC[C@H](C)[C@H](NC(=O)COCCOCCOCCOCCN=[N+]=[N-])C(=O)N[C@@H](CCC(=O)O)C(=O)N[C@@H](CC(C)C)C(=O)N[C@@H](CC(C)C)C(=O)N[C@@H](CCC(N)=O)C(=O)N[C@@H](C)C(=O)N[C@@H](CCCNC(=N)N)C(N)=O [P2, N3‐(PEG)4‐IELLQAR] (X1-IELLQAR-NH2)	2950 µM	excellent purity and water solubility	
C60-(IELLQARK)12 [F1]			dissociation behaviour in SPR sensorgrams ([1]; (12.5-0.78) μM, t>240 s, initial fast then extremely slow dissociation phase): two‐phase dissociation process; affinity increase relative to its monomeric counterpart ([1]; F1 vs monomeric peptide, E-selectin SPR): up to 3 orders of magnitude; affinity enhancement (β) factor ([1]; multivalent effect of F1, twelve peptide units, SI section 6.5, eq. 3): 71
C60-(ISELRSE)12 [FC]			cell fluorescence, TNFα-treated HUVEC cells, confocal microscopy [3]: residual fluorescence

From publication PMC9826239 (Angewandte Chemie (International Ed. in English), 2022)
